What was measured:
Mus musculus [1] = assay: In vivo evaluation to protect DBA/2 mice against audiogenic seizure at 100 mg/kg ip 30 min prior to noise stimulation; 0 out of 8 mouse effected; assay type: functional; settings: route intraperitoneal
Rattus norvegicus [2] = species: Rattus norvegicus; assay: In vitro evaluation to antagonize NMDA responses in rat cortical slice preparation; assay type: functional
Procedure, shortened: (§1)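 Rat cortical slice preparation. Apparent Kb was calculated from the rightward shift of the agonist (NMDA or AMPA) concentration-response curve produced by the antagonist. Values are means of three determinations.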

[3] = molecular target: Glutamate receptor ionotropic, NMDA 1 (Rattus norvegicus, UniProt P35439); assay: Binding affinity towards NMDA receptor to displace [3H]L-689,560 from rat cortical membranes
[4] = pKa value was determined; assay type: physicochemical
Mus musculus [5] = assay: In vivo evaluation to protect DBA/2 mice against audiogenic seizure at 50 mg/kg ip 30 min prior to noise stimulation; 0 out of 8 mouse effected; assay type: functional; settings: route intraperitoneal
Rattus norvegicus [6] = species: Rattus norvegicus; assay: In vitro evaluation to antagonize AMPA responses in rat cortical slice preparation; assay type: functional; procedure, shortened: as §1
Mus musculus [7] = assay: In vivo evaluation to protect DBA/2 mice against audiogenic seizure ip 30 min prior to noise stimulation; assay type: functional
Procedure, shortened: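 DBA/2 mice dosed intraperitoneally 30 min before noise stimulation and scored for protection against audiogenic seizure. Results are reported as ED50 (mg/kg) or as number protected/number tested at a single dose (50, 75 or 100 mg/kg, groups of 8).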

Mus musculus [8] = assay: In vivo evaluation to protect DBA/2 mice against audiogenic seizure at 75 mg/kg ip 30 min prior to noise stimulation; 2 out of 8 mouse effected; assay type: functional; settings: route intraperitoneal
[9] = pKa value was determined; Value ranges from 5-6; assay type: physicochemical

Row | IC50 [3] | pKa [4] | SMILES | Kb (Rattus norvegicus [2]) | also measured
1 |  |  | CN(C)C(=O)CC1c2ccc(Cl)cc2NC(=O)C1[N+](=O)[O-] (stereo not given) | 22.2 µM | Protected (Mus musculus [1]): 0
2 | > 100 µM |  | COC(=O)Cc1c(C(=O)OC)c(O)nc2cc(Cl)ccc12 |  | 
3 | > 100 µM | ~9 | COC(=O)CC1c2ccc(Cl)cc2NC(=O)C1C(=O)c1ccccc1 (stereo not given) |  | 
4 | 12 µM | 10.2 | COC(=O)CC1c2ccc(Cl)cc2NC(=O)C1C#N (stereo not given) |  | 
5 | > 100 µM | 10.8 | COC(=O)CC1c2ccc(Cl)cc2NC(=O)C1S(=O)(=O)c1ccccc1 (stereo not given) |  | 
6 | 7.43 µM |  | O=C(CC1c2ccc(Cl)cc2NC(=O)C1[N+](=O)[O-])Nc1ccccc1 (stereo not given) | > 10 µM | 
7 | 1.84 µM |  | CN(C(=O)CC1c2ccc(Cl)cc2NC(=O)C1[N+](=O)[O-])c1ccccc1 (stereo not given) | > 10 µM | Protected (Mus musculus [5]): 0
8 | 28.6 µM |  | COC(=O)CC1c2ccccc2NC(=O)C1[N+](=O)[O-] (stereo not given) |  | 
9 | > 100 µM | 9.9 | COC(=O)CC1c2ccc(Cl)cc2NC(=O)C1S(=O)(=O)c1ccc([N+](=O)[O-])cc1 (stereo not given) |  | 
10 | > 100 µM | > 11 | COC(=O)CC1c2ccc(Cl)cc2NC(=O)C1C(=O)OC (stereo not given) |  | 
11 | 2.23 µM |  | CCOC(=O)CC1c2ccc(Cl)cc2NC(=O)C1[N+](=O)[O-] (stereo not given) | 8.1 µM | 
12 | 12.4 µM |  | CNC(=O)CC1c2ccc(Cl)cc2NC(=O)C1[N+](=O)[O-] (stereo not given) | >30 | 
13 | > 100 µM |  | COC(=O)CC1CC(=O)Nc2cc(Cl)ccc21 (stereo not given) |  | 
14 | 0.414 µM |  | O=C1Nc2cc(Cl)ccc2CC1[N+](=O)[O-] (stereo not given) | 6.7 µM | Kb (Rattus norvegicus [6]): 9.2 µM; ED50 (Mus musculus [7]): 13.2 mg/kg
15 | > 100 µM | > 11 | COC(=O)CC1c2ccc(Cl)cc2NC(=O)C1S(C)(=O)=O (stereo not given) |  | 
16 | 1.32 µM |  | COC(=O)CC1c2ccc(Cl)cc2NC(=O)C1[N+](=O)[O-] (stereo not given) | 7 µM | Protected (Mus musculus [8]): 2; Kb (Rattus norvegicus [6]): 139 µM; pKa [9]: ~5
17 | 2.53 µM |  | O=C(CC1c2ccc(Cl)cc2NC(=O)C1[N+](=O)[O-])NCc1ccccc1 (stereo not given) |  | Protected (Mus musculus [1]): 0
18 | 5.59 µM |  | Cc1noc(CC2c3ccc(Cl)cc3NC(=O)C2[N+](=O)[O-])n1 (stereo not given) | 25.9 µM | Protected (Mus musculus [1]): 0

Reference: ChEMBL document CHEMBL1126881, “3-Nitro-3,4-dihydro-2(1H)-quinolones. Excitatory amino acid antagonists acting at glycine-site NMDA and (RS)-alpha-amino-3-hydroxy-5-methyl-4-isoxazolepropionic acid receptors” (J Med Chem, 1993)
